Results as given in ChEMBL document CHEMBL4196166 (J Med Chem, 2018).
Activity calls are given as the source filed them. The rule behind the calls is not given here.

Experiments:
Trypsin = Trypsin (Homo sapiens, UniProt P07477+P07478+P35030); assay: Inhibition of trypsin (unknown origin) at 10 nM to 33.3 uM after 30 mins by gel-based ABPP assay; assay type: protein assay
MDA-MB-231 = assay: Cytotoxicity against human MDA-MB-231 cells assessed as reduction in cell viability after 48 hrs by CellTiter 96 Aqueous One solution cell proliferation assay; assay type: functional, cell-based; conditions: MDA-MB-231, 48 h
How it was run: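 Cells grown in DMEM high glucose with 10% heat-inactivated FCS, seeded at 5000/well and left 18 h. Compounds added at 1 nM–100 µM final (0.2% vehicle), n = 4 wells per concentration, with colour blanks. After 48 h, MTS reagent added for 2 h and A490 read. IC50 from a variable-slope sigmoidal fit.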

HT-1080 = assay: Antimetastatic activity against luciferase-tagged human HT1080 cells xenografted in NOD.Cg-Prkdc-IL2rg<tm1Wjl>SzJAusb mouse assessed as inhibition of late-stage lung metastasis at 7.5 mg/kg/day, ip administered […] measured day 21; assay type: functional; conditions: HT-1080, ip
How it was run: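 2.5 × 10^5 luciferase-tagged HT-1080 cells in PBS given by lateral tail vein on day 0. Daily ip dosing at 7.5 mg/kg from day -1 to day 20 (vehicle 50 mM acetate pH 5.5, 7.5% DMSO, 0.75% Tween80). Lungs harvested at day 21, homogenized, and tumour burden measured by luciferase assay. n = 4–6; one-way ANOVA with Dunnett's test.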

Homo sapiens [1] = assay: Antitumor activity against human PSC xenografted in BALB/c nu/nu mouse co-implanted with human AsPC1 cells assessed as reduction in tumor volume at 10 mg/kg/day, ip measured after 28 days post first dose; assay type: functional, organism-based
How it was run: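 Orthotopic AsPC-1 plus human stellate cell co-implant (1×10^6 each) in the pancreatic tail of female nude BALB/c nu/nu mice. From day 7, dosed for 4 weeks (n = 4/group) with 10 mg/kg/day ip in acetate pH 5.5/DMSO/Kolliphor vehicle, or gemcitabine 75 mg/kg gavage twice weekly. Tumors resected at 4 weeks after first injection and measured with calipers by two observers. Volume = 1/2(length×breadth×width). Mean ± SEM.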

Homo sapiens [2] = assay: Antimetastatic activity against human PSC xenografted in BALB/c nu/nu mouse co-implanted with human AsPC1 cells assessed as reduction in metastasis lesions in liver at 10 mg/kg/day, ip measured after 28 days post first dose by microscopic analysis; assay type: functional, organism-based
How it was run: (§1)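 Female athymic BALB/c nu/nu mice, 6–8 weeks old. 1×10^6 AsPC-1 and 1×10^6 human pancreatic stellate cells in 50 µL PBS injected into the pancreatic tail. Treatment randomized on day 7 (n = 4/group) for 4 weeks: 10 mg/kg/day ip in 50 mM sodium acetate pH 5.5/10% DMSO/1% Kolliphor HS-15, or gemcitabine 75 mg/kg by oral gavage twice weekly, or vehicle. At kill, liver scored for visible macrometastases, fixed in formalin, and 4 µm sections stained with H&E. Chi-square test.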

ASPC1 = assay: Antimetastatic activity against human AsPC1 cells xenografted in BALB/c nu/nu mouse co-implanted with human PSC assessed as reduction in metastasis lesions in liver at 10 mg/kg/day, ip measured after 28 days post first dose by microscopic analysis; assay type: functional, organism-based; how it was run: as §1
[3] = target: T1, Epithelial sodium channel subunit alpha (Homo sapiens, UniProt P37088); assay: Inhibition of S-3969-stimulated recombinant human ENaC alpha subunit expressed in HEK293 cells at 10 uM preincubated for 5 mins followed by S-3969 stimulation by FLIPR assay; assay type: cell-based; conditions: hek293, 10 µM
T1 sequence (P37088 whole entry): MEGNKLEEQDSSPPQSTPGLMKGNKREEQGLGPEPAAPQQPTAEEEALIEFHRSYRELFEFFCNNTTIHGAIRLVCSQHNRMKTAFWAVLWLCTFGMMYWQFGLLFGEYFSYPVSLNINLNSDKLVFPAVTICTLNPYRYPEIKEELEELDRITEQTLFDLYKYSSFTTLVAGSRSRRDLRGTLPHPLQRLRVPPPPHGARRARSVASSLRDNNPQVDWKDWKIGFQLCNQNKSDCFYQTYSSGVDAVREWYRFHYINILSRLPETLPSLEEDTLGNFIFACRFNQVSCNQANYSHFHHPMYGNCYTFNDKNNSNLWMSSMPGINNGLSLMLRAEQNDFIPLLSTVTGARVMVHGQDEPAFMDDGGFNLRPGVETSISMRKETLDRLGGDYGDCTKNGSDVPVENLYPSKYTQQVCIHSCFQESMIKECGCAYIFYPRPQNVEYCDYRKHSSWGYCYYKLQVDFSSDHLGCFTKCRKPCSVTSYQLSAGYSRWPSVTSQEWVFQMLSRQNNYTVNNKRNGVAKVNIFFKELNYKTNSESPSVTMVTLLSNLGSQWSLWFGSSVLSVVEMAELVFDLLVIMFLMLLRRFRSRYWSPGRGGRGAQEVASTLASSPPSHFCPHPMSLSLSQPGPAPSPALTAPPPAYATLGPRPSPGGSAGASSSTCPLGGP
How it was run: (§2)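 HEK-293 cells transfected with human ENaC α, β and γ cDNA together, plated at 20 000 cells/well, incubated overnight at 37 °C. Loaded with membrane-potential red dye for 30 min at 37 °C. Compound preincubated 5 min in HEPES-buffered salt solution (pH 7.4, 0.3% DMSO), then stimulated with 1 µM S-3969, read on FLIPR. Signal normalized to agonist alone (100%) and agonist plus 30 µM benzamil (0%). n = 4 wells.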

[4] = target: T2, Epithelial sodium channel subunit gamma (Homo sapiens, UniProt P51170); assay: Inhibition of S-3969-stimulated recombinant human ENaC gamma subunit expressed in HEK293 cells at 10 uM preincubated for 5 mins followed by S-3969 stimulation by FLIPR assay; assay type: cell-based; conditions: hek293, 10 µM; how it was run: as §2
T2 sequence (P51170 whole entry): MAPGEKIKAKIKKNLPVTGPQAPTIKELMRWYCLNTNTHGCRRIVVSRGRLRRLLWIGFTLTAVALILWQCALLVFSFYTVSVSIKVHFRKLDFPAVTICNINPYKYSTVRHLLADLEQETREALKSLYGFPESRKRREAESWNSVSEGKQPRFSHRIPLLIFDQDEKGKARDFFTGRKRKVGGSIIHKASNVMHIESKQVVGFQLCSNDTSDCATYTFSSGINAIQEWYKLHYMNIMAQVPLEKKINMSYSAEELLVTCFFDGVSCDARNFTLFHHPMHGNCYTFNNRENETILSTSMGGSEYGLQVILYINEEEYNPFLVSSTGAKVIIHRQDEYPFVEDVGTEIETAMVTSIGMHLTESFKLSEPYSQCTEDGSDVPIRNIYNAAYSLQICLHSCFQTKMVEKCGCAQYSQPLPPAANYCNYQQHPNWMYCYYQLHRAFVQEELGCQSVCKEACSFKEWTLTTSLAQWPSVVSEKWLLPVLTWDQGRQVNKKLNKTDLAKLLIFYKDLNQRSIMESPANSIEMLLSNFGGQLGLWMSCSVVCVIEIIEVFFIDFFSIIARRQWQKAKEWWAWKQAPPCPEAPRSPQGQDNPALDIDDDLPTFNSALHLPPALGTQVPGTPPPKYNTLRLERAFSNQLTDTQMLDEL

| Compound | inhibition (Trypsin) | IC50 (MDA-MB-231) [µM] | inhibition in vivo at 7.5 mg/kg/day (HT-1080) [%] | Activity (Homo sapiens [1]) | Activity (Homo sapiens [2]) | Activity (ASPC1) | inhibition (INH) [3] | inhibition (INH) [4] |
| --- | --- | --- | --- | --- | --- | --- | --- | --- |
| COc1ncc(-c2nc(C(=O)NC(=N)N)c(N)nc2N2CCCCCC2)cn1 | Active | > 100 | 33 | Active | Active | Active |  |  |
| N=C(N)NC(=O)c1nc(-c2cc3ccccc3o2)c(N2CCCCCC2)nc1N | Active |  | 21 | Active | Active | Active | Not Active | Not Active |
| N=C(N)NC(=O)c1nc(Cl)c(N2CCCCCC2)nc1N [N,N-HEXAMETHYLENEAMILORIDE] |  | 27.3 |  |  |  |  | Not Active | Not Active |
